# GPR7 antagonist – human neuropeptides B/W receptor 1 antagonism; P48145; GPR7-expressing cells, fluorescence antagonist assay; inhibition, % at 4.4 µM; actives 1.1% (n = 290,000); AID 1861; in the data active means inhibition above about 16%, passing the limit was not always enough;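 further: cells stimulated with the agonist NPW; 0% = agonist with vehicle and 100% = vehicle without agonist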
# TAAR1 agonist – agonists of human TAAR1; Q96RJ0; CHO RD-HGA16 TAAR1, Fluo-8 calcium fluorescence; vehicle wells 0%, saturating PEA agonist 100%; activation, % at 3 µM; actives 0.99% (n = 360,000); AID 624467;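 active means activation above the mean activation of all test compounds in the run plus 3 SD, cut at about 38% in these data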
#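 Test system: RD-HGA16 (CHO) cells co-expressing Gα16 and hTAAR1; dosing: one-point dosing at 3 µM (nominal); timing: 17-24 h seeding, 75 min 37 °C dye, 30 min RT; signal: kinetic Fluo-8 calcium fluorescence; read-out basis: % activation relative to PEA EC100 response; controls: DMSO and PEA EC100; replicates: n 1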
# CHO parental Ca – counter-screen for OX1R antagonists: effect in parental CHO cells. inhibition, % at 5.6 µM. actives 0.63% (n = 330,000). AID 463079. parental CHO-K1, ATP-induced calcium, Fluo-8 fluorescence;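 active means inhibition above that plate's mean sample inhibition plus 3 SD, cut at about 26% in these data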;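 further: 0% = ATP-challenged DMSO wells and 100% = DMSO wells without ATP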
#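 Assay system: parental CHO cells; Read-out basis: percent inhibition of ATP-evoked calcium rise, normalized to controls; Benchmarks: ATP and no-ATP DMSO wells; Compound dosing: single nominal dose of 5.6 µM per compound; Signal: Fluo-8 calcium dye fluorescence; Also added: ATP as calcium-mobilizing challenge; Repeats: singlicate.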
# OX1R antag-1 – OX1R (human) antagonism. actives 1.8% (n = 330,000). O43613. inhibition, % at 6.6 µM. AID 485270. OX1R-expressing cells, FRET antagonist read-out; in the data active means inhibition mostly above about 38%, no sharp cut-off; inactive means mostly below about 40%;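 further: 0% = agonist challenge alone and 100% = reference antagonist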
# Target sequence (O43613 whole entry, looked up): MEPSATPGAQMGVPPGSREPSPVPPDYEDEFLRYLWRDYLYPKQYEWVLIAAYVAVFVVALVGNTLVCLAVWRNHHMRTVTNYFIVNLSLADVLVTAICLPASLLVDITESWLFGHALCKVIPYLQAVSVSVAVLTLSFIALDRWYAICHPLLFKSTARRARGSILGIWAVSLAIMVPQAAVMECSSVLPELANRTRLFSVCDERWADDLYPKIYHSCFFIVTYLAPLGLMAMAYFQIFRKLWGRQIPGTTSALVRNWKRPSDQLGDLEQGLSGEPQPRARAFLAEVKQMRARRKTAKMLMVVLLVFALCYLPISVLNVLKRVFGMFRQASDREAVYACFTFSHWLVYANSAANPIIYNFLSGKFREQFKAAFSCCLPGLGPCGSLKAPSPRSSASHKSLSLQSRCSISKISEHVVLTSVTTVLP
# OX1R antag-2 – blocks the human orexin 1 receptor | actives 0.43% (n = 330,000) | AID 434989 | inhibition, % at 5 µM | CHO/OX1R cells, Fluo-8 calcium fluorescence, orexin A | O43613;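 active means inhibition above its plate's threshold, mean inhibition of all tested compounds on the plate plus 3 SD, cut at about 37% in these data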;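 further: 0% = orexin A challenge wells and 100% = SB-334867-A antagonist wells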
# TAAR1 antagonist – human TAAR1 antagonism. Q96RJ0. CHO RD-HGA16 TAAR1, Fluo-8 calcium fluorescence, antagonist. inhibition, % at 3 µM. actives 1.5% (n = 360,000);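 active means inhibition above a per-plate cutoff, the mean inhibition of test compounds on that plate plus 3 SD, cut at about 49% in these data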;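 further: 0% = DMSO plus EC80 beta-PEA response and 100% = DMSO alone without agonist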
#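 Test system – hTAAR1-expressing CHO RD-HGA16 cells, Gα16-coupled · Also added – β-PEA at EC80 concentration, post-compound challenge · Compound – 3 µM, single point · Incubation – dye loading 75 min at 37 °C, then 30 min room temperature · Measured by – Fluo-8 intracellular calcium dye fluorescence, real-time kinetic reads · Benchmarks – vehicle and agonist controls · Replicates – singlicate, one well per test compound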
# TAAR1 ag conf – human TAAR1 agonism, confirmed; AID 651783; shares compounds with TAAR1 agonist; actives 82% (n = 2,400); activation, % at 3 µM; CHO RD-HGA16 TAAR1, Fluo-8 calcium fluorescence; scaled: DMSO 0%, maximal phenethylamine 100%;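 active means activation above a cutoff set at the run's mean compound activation plus 3 SD, cut at about 39% in these data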
# Ga16 ag counter – nonselective agonism, TAAR1 counter-screen. shares compounds with TAAR1 agonist. CHO-Ga16 parental, Fluo-8 calcium fluorescence; normalized to maximal ATP response, DMSO zero. activation, % at 3 µM. actives 50% (n = 2,400);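 active means activation above the run cutoff, the mean activation over all tested wells plus 3 SD, cut at about 12% in these data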;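 further: 0% = DMSO wells and 100% = maximal ATP response on the peak over basal ratio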
# TAAR1 desensitize – TAAR1 response desensitization, agonist counter-screen; inhibition, % at 3 µM; shares compounds with TAAR1 agonist; actives 46% (n = 2,400); CHO RD-HGA16 hTAAR1, Fluo-8 calcium, beta-PEA response inhibition;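 active means inhibition above the run cutoff, the mean inhibition of all test compounds plus 3 SD, cut at about 49% in these data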;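 further: beta-PEA stimulus applied at its EC80; loss of beta-PEA calcium signal after compound pretreatment read as receptor desensitization; 0% = DMSO with beta-PEA at EC80 and 100% = DMSO alone without agonist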
# Ga16 antag count – counter-screen for TAAR1 agonists: nonselective Ga16 antagonists; actives 39% (n = 2,400); CHO-Ga16 ATP-induced calcium, Fluo-8 fluorescence; shares compounds with TAAR1 agonist; inhibition, % at 3 µM; AID 651952;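 active means inhibition above the plate's mean compound inhibition plus 3 SD, computed per plate, cut at about 22% in these data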;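 further: 0% = EC80 ATP with DMSO and 100% = DMSO wells without ATP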
# The depositor's hits bear a star; · = no result given. Most compounds without a hit are left out; they make up all but 4.6% or so of the library.
SMILES,GPR7 antagonist,TAAR1 agonist,CHO parental Ca,OX1R antag-1,OX1R antag-2,TAAR1 antagonist,TAAR1 ag conf,Ga16 ag counter,TAAR1 desensitize,Ga16 antag count
N#CCCn1cc(/C=N/O)c(-c2ccc(Cl)cc2)n1,4,3,-13,2,10,14,·,·,·,·
O=C(Nc1ccc(Cl)cc1)Nc1ccc(N2CCOCC2)cc1,-5,66*,9,12,-3,79*,49*,13*,49*,22*
Cc1ccc(/C=C(\C#N)C(=O)Nc2ccccn2)o1,5,5,-7,37,3,11,·,·,·,·
CCc1ccc2nc(N(CCCN(C)C)C(=O)c3ccc(S(=O)(=O)N4CCc5ccccc5C4)cc3)sc2c1,7,36,-20,2,-18,17,·,·,·,·
CC(=O)Nc1cccc(NC(=O)C(=O)NCC(c2ccco2)N2CCc3ccccc3C2)c1 (centres undefined),·,57*,-5,9,-29,1,63*,10,54*,31*
CCN1CCN(c2cc(SC(C)C)nc(-c3ccc(OC)cc3)n2)CC1,-7,46*,·,·,·,-17,74*,19*,29,5
N/C(=N\OC(=O)CCCN1C(=O)c2ccccc2C1=O)c1ccc(Br)cc1,-3,11,-5,19,-16,14,·,·,·,·
O=C(N[C@H](Cc1ccccc1)C(=O)O)[C@H]1O[C@@H](n2ccc(=O)[nH]c2=O)[C@H](O)[C@@H]1O,·,4,·,·,·,-23,·,·,·,·
Cc1c(Cl)cccc1-c1ccc(/C=N/n2cnnc2)o1,2,47*,-17,13,-8,-19,38*,19*,12,13
O=C(Cc1ccc(NC(=O)C2CCN(C(=O)C3CCCC3)CC2)cc1)Nc1cccc(C(=O)N2CCCC2)c1,·,1,·,·,·,-15,·,·,·,·
O=S1(=O)CCSC[C@@H](CN2CCCC2)N1,·,4,·,·,·,-29,·,·,·,·
CC1=C(NCCc2ccccc2)CCC1=O,9,95*,-18,31,-17,60*,103*,4,87*,0
C=CCN(C(=O)c1csnn1)C(C(=O)NCc1ccccc1)c1cccs1 (centres undefined),-14,0,-17,22,-18,1,·,·,·,·
CCOC(=O)C(NCCc1ccccc1F)(NC(=O)CC)C(F)(F)F (centres undefined),-8,·,-9,10,7,·,·,6,·,8
CSCC[C@H](NC(=O)C1CCN(S(=O)(=O)c2ccc(C)cc2)CC1)C(=O)NCc1ccco1,-8,3,-22,3,-41,-18,·,·,·,·
COc1ccc(S(=O)(=O)N2CCCC2CNC(=O)C(=O)NCCc2ccccc2)cc1 (centres undefined),·,92*,-16,39*,-8,97*,87*,10,87*,30*
O=C(CN1CCN(c2ccc(F)cc2)CC1)N(C1CCCC1)C1CCS(=O)(=O)C1 (centres undefined),·,-3,-13,2,-12,0,·,·,·,·
COc1ccc([C@H]2CN(CCc3ccccc3)C(=O)[C@@H]2CC(=O)Nc2ccccc2)cc1,·,50*,·,·,·,21,35,6,10,13
COc1ccc2cc(C(c3nnnn3CCc3ccccc3)N3CCCC(C)C3)c(=O)[nH]c2c1 (centres undefined),-5,54*,-3,13,-22,30,58*,3,18,14
Cc1[nH]n(CCC#N)c(=O)c1CC(=O)N1CCN(c2ccccc2)CC1,5,12,-11,4,1,5,·,·,·,·
CN(C)C=Nc1c(Br)cc(Br)c2nonc12,-10,87*,64*,43,58*,78*,48*,73*,56*,66*
CCOC(=O)C1=C(N)n2c(s/c(=C/c3ccco3)c2=O)=C(C(=O)OC)C1c1ccco1 (centres undefined),5,68*,10,4,4,33,72*,30*,51*,40*
C=CCN1C=C/C(=C\C=C(C#N)C#N)c2ccccc21,-3,66*,19,32,4,29,74*,8,66*,26*
COc1ccccc1NC1=C(Cl)C(=O)N(c2ccccc2)C1=O,-4,-2,-15,8,-7,5,·,·,·,·
Cn1c(N/N=C/c2cccs2)cc(=O)n(C)c1=O,5,45*,2,15,-7,-1,62*,2,14,6
SMILES,GPR7 antagonist,TAAR1 agonist,CHO parental Ca,OX1R antag-1,OX1R antag-2,TAAR1 antagonist,TAAR1 ag conf,Ga16 ag counter,TAAR1 desensitize,Ga16 antag count
O=C(CCCC(=O)c1ccccc1)NCCc1ccccc1,-7,47*,-12,9,-17,75*,50*,15*,90*,14
CN(C)CCNc1ncnc2c1ncn2[C@H]1CN(CCc2ccccc2)C[C@@H](CO)O1,·,58*,·,·,·,-16,48*,-1,7,4
Cc1ccc(NC(=O)CN(C)S(=O)(=O)c2cccc3nsnc23)cc1,1,10,0,53,-16,-3,·,·,·,·
CCOC(=O)C(NCc1ccc2c(c1)OCO2)(NC(=O)CC)C(F)(F)F (centres undefined),-6,4,-22,1,-19,-8,·,·,·,·
Cc1cc2nc(-c3ccc(Cl)cc3)c(CC3CCCCC3)n2c(C)c1Br,·,0,·,·,·,-6,·,·,·,·
COCCn1c(C)cc(C(=O)CSc2nc3ccccc3c(=O)[nH]2)c1C,3,18,3,16,14,45,·,·,·,·
CCCCC(=O)NC(=S)NNC(=O)CCc1ccccc1,-6,64*,-1,14,6,19,82*,62*,40,35*
O=C(N/C(=C\c1ccc([N+](=O)[O-])cc1)C(=O)N1CCOCC1)c1ccccc1,-15,6,-19,21,-10,-8,·,·,·,·

# High-throughput results from PubChem BioAssay.
